The structures appear in SMILES notation. pIC50: −log10 of the molar value. Active and inactive are the calls of the source. The calls are words filed in the database; no cut-off is given here.

The term pIC50 denotes the IC50 on a negative log10 scale, so that one unit is a factor of ten. A low value points to a large IC50. As a reminder, the GI50 is the concentration at which growth is held to half of that of the control. Read a low GI50 as greater sensitivity of the cells. The term inhibition denotes the relative decrease from the control value, in per cent. A lower inhibition goes with little suppression.

Assay [1] can be described thus: Inhibition of bovine brain tubulin assembly by turbidimetry based spectrophotometric method. More on the design: species or system Bos taurus.
Assay [2] can be described thus: Antiproliferative activity against human Panel NCI-56 (56 carcinoma cell lines) measured after 48 hrs by SRB assay. Format: functional. The method, boiled down: (§1)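 Full NCI human tumor cell line panel; selected compounds tested at five doses, 10^-4 to 10^-8 M, with growth inhibition summarised as the mean graph mid-point (MG_MID) across the panel.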
(The SRB assay estimates cell density from bound dye.)

A short description of assay [3]: Antiproliferative activity against human Panel NCI-55 (55 carcinoma cell lines) measured after 48 hrs by SRB assay. Type of assay: functional. In a few lines: as §1
Assay [4] deals with T1, Tubulin (Homo sapiens) (UniProt P68371+Q9H4B7+P0DPH7+P68366+Q13509+Q71U36+P04350+Q3ZCM7+P07437+P68363+Q9BQE3+Q6PEY2+Q13885+Q9BVA1+Q9BUF5). The experiment in a line: Inhibition of [3H]colchicine binding to tubulin (unknown origin) at 50 uM by DEAE-cellulose filter method relative to control. Format: protein-complex assay.
Assay [5] concerns HeLa. The experiment in a line: Induction of apoptosis in human HeLa cells assessed as increase in annexin-V positive cells at 10 uM measured after 24 hrs by Annexin V-FITC/propidium iodide staining based flow cytometry. Format: functional, cell-based. In a few lines:
(§2)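 HeLa cells incubated 24 or 48 h at the stated concentrations, double stained with annexin V-FITC and PI, and surface phosphatidylserine measured by flow cytometry to separate live, early apoptotic, late apoptotic and necrotic cells; mean ± SEM of three independent experiments; p vs control.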
(A flow cytometer gives signals particle by particle.)

The nature of assay [6]: Antiproliferative activity against human Panel NCI-57 (57 carcinoma cell lines) measured after 48 hrs by SRB assay. Format: functional. In a few lines:
as §1

In assay [7] the test system is HeLa. The experiment in a line: Cell cycle arrest in human HeLa cells assessed as reduction in accumulation at G1 phase at 0.1 to 10 uM measured after 24 hrs by propidium iodide staining based flow cytometry. Type of assay: functional. The conditions noted are these: dose 0.1-10 µM. The method, boiled down:
(§3)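 HeLa cells exposed 24 h at 0.1, 1 and 10 µM; fixed, labelled with propidium iodide and analysed by flow cytometry for the fraction in each cycle phase; mean ± SEM of three experiments.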

In assay [8] the test system is HeLa. The experiment in a line: Induction of apoptosis in human HeLa cells assessed as increase in necrotic cells at 10 uM measured after 48 hrs by Annexin V-FITC/propidium iodide staining based flow cytometry. Type of assay: functional, cell-based. The method, boiled down: as §2
The test system of assay [9] is HeLa. The experiment in a line: Induction of apoptosis in human HeLa cells assessed as increase in caspase-9 activation at 10 uM measured after 24 hrs by Western blot analysis. Format: functional, cell-based. The method, boiled down:
(§4)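 After 24 h exposure of HeLa cells to 1 or 10 µM, lysates were blotted for cleaved caspase-9 and PARP; primary antibodies 2 h at room temperature, peroxidase secondary 1 h, ECL detection, vinculin reprobe for equal loading.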
(In general: Immunoblotting shows a protein as a band on a membrane.)

Assay [10] has as its system HeLa. The experiment in a line: Induction of apoptosis in human HeLa cells at 10 uM measured after 48 hrs by Annexin V-FITC/propidium iodide staining based flow cytometry. Format: functional, cell-based. In a few lines: as §2
In assay [11] the test system is HeLa. The experiment in a line: Induction of mitochondrial potential loss in human HeLa cells measured after 24 to 48 hrs by JC1 staining based flow cytometry. Format: functional, cell-based. The conditions noted are these: dose 1-10 µM, time 24-48 hrs. The method, boiled down: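 Mitochondrial membrane potential in HeLa cells after 24 or 48 h at 1 and 10 µM; JC-1 staining, excitation 490 nm, monomer emission at 530 nm versus aggregate at 590 nm […], read by flow cytometry; mean ± SEM, three independent experiments.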

The subject of assay [12] is HeLa. The experiment in a line: Cell cycle arrest in human HeLa cells assessed as reduction in accumulation at S phase at 0.1 to 10 uM measured after 24 hrs by propidium iodide staining based flow cytometry. Type of assay: functional. The conditions noted are these: dose 0.1-10 µM. The method, boiled down: as §3
In assay [13] the test system is HeLa. The experiment in a line: Cell cycle arrest in human HeLa cells assessed as increase in cyclin B1 expression at 10 uM measured after 24 hrs by Western blot analysis. Type of assay: functional, cell-based. The method, boiled down: (§5)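 HeLa cells treated 24 h at 1 or 10 µM, washed in cold PBS, lysed on ice 30 min, protein quantified by BCA; western blot for cdc25c, p-cdc2 Y15 and cyclin B1, membranes stripped and reprobed for vinculin as loading control.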

The subject of assay [14] is HeLa. The experiment in a line: Cell cycle arrest in human HeLa cells assessed as accumulation at G2/M phase at 10 uM measured after 24 hrs by propidium iodide staining based flow cytometry relative to control. Format: functional. In a few lines:
as §3

For assay [15], the system named is HeLa. The experiment in a line: Induction of apoptosis in human HeLa cells assessed as increase in PARP cleavage at 10 uM measured after 24 hrs by Western blot analysis. Format: functional, cell-based. The method, boiled down: as §4
The subject of assay [16] is HeLa. The experiment in a line: Cell cycle arrest in human HeLa cells assessed as reduction in total cdc25c expression at 10 uM measured after 24 hrs by Western blot analysis. Format: functional, cell-based. In a few lines:
as §5

Assay [17] deals with HeLa. The experiment in a line: Cell cycle arrest in human HeLa cells assessed as increase in accumulation at G2/M phase measured after 24 hrs by propidium iodide staining based flow cytometry. Format: functional. The conditions noted are these: dose 0.1-10 µM. In a few lines: as §3
Assay [18] has as its system HeLa. The experiment in a line: Cell cycle arrest in human HeLa cells assessed as reduction in phosphorylated cdc2 expression at 10 uM measured after 24 hrs by Western blot analysis. Type of assay: functional, cell-based. In a few lines:
as §5

The target in assay [19] is T1, Tubulin (Homo sapiens). The experiment in a line: Inhibition of [3H]colchicine binding to tubulin (unknown origin) at 5 uM by DEAE-cellulose filter method relative to control. Type of assay: protein-complex assay.

Turning to `Nc1nc2c(s1)CCc1c-2c(Br)n(Cc2ccccc2)c1Br`, the pIC50 in [1] was < 4.70. Besides, halving of growth in assay [2] (GI50) required 0.53 µM.
In turn, `COc1ccc(Cn2c(Br)c3c(c2-c2cc(OC)c(OC)c(OC)c2)CCc2sc(NC(C)=O)nc2-3)cc1` gave a GI50 in [3] of 0.61 µM. Moreover, the pIC50 in assay [1] is 4.92. The same compound returned an inhibition at Tubulin (Homo sapiens) [4] of 41%.
As for `O=C(Nc1nc2c(s1)CCc1c-2c(Br)n(Cc2ccccc2)c1Br)c1ccccc1`, the pIC50 in [1] was < 4.70. The GI50 in assay [2] amounted to 1.2 µM.
Take `COc1ccc(Cn2c(Br)c3c(c2-c2cc(OC)c(OC)c(OC)c2)CCc2sc(N)nc2-3)cc1`: the result with HeLa [5], in the assay on HeLa [7], in the assay on HeLa [8], in the assay with HeLa [9], in the assay on HeLa [10] and with HeLa [12] was Active. In addition, the result in the assay with HeLa [13] and in the assay on HeLa [15] was Active. In assay [6], this compound came in with a GI50 of 0.21 µM. Further, the pIC50 in [1] is < 4.70. The same compound had an inhibition at Tubulin (Homo sapiens) [4] of 22%. The Activity result in the assay with HeLa [11] was “Dose-dependent effect”; in the assay with HeLa [14] it was >70%.
Take `COc1cc(-c2c3c(cn2S(=O)(=O)c2ccccc2)-c2nc(N)sc2CC3)cc(OC)c1OC`: the result with HeLa [5], with HeLa [7], with HeLa [8], with HeLa [16], in the assay with HeLa [18] and in the assay with HeLa [9] was Active. Besides, the outcome with HeLa [10], in the assay with HeLa [12], in the assay on HeLa [13] and with HeLa [15] was Active. Further, halving of growth in assay [6] (GI50) required 0.22 µM. The pIC50 in assay [1] is < 4.70. Besides, the Activity entry in the assay on HeLa [17] is “Dose-dependent effect”; with HeLa [11], “Dose-dependent effect”; with HeLa [14], >70%.
As for `COc1ccc(Cn2c(Br)c3c(c2Br)-c2nc(N)sc2CC3)cc1`, the inhibition was 11% at Tubulin (Homo sapiens) [19] and 60% on Tubulin (Homo sapiens) [4]. In assay [1], the pIC50 is 5.11. In assay [2], this compound came in with a GI50 of 0.41 µM.
